Experimental data reported in ChEMBL document CHEMBL4049458, “Structure-Based Optimization of Thiophene[3,2-d]pyrimidine Derivatives as Potent HIV-1 Non-nucleoside Reverse Transcriptase Inhibitors with Improved Potency against Resistance-Associated Variants” (J Med Chem, 2017).

Columns and labels:
[1] = Selectivity index, ratio of CC50 for human MT4 cells to EC50 for reverse transcriptase L100I mutant in human MT4 cells infected HIV1 3B
[2] = Selectivity index, ratio of CC50 for human MT4 cells to EC50 for reverse transcriptase E138K mutant in human MT4 cells infected HIV1 3B
[3] = Selectivity index, ratio of CC50 for human MT4 cells to EC50 for reverse transcriptase K103N mutant in human MT4 cells infected HIV1 3B
[4] = Selectivity index, ratio of CC50 for human MT4 cells to EC50 for wild type HIV1 3B harboring reverse transcriptase infected in human MT4 cells
[5] = system: Human immunodeficiency virus type 1 reverse transcriptase (Human immunodeficiency virus 1), Q72547 [K103N]; assay: Potency index, ratio of EC50 for EFV to EC50 for test compound for reverse transcriptase K103N mutant in human MT4 cells infected HIV1 3B; assay type: cell-based
[6] = Selectivity index, ratio of CC50 for human MT4 cells to EC50 for reverse transcriptase Y188L mutant in human MT4 cells infected HIV1 3B
[7] = system: Human immunodeficiency virus 2; assay: Antiviral activity against HIV2 ROD harboring reverse transcriptase infected in human MT4 cells assessed as protection against virus induced cytotoxicity after 5 days by MTT assay; assay type: functional, cell-based; conditions: Human immunodeficiency virus 2, ISOLATE ROD, MT4, 120 h
[8] = Selectivity index, ratio of CC50 for human MT4 cells to EC50 for reverse transcriptase F227L/V106A double mutant in human MT4 cells infected HIV1 3B
[9] = system: Human immunodeficiency virus type 1 reverse transcriptase (Human immunodeficiency virus 1), Q72547 [K103N]; assay: Potency index, ratio of EC50 for NVP to EC50 for test compound for reverse transcriptase K103N mutant in human MT4 cells infected HIV1 3B; assay type: cell-based
[10] = system: Human immunodeficiency virus 1; assay: Antiviral activity against wild type HIV1 3B harboring reverse transcriptase infected in human MT4 cells assessed as protection against virus induced cytotoxicity after 5 days by MTT assay; assay type: functional, cell-based; conditions: Human immunodeficiency virus 1, 3B, MT4, 120 h
[11] = Selectivity index, ratio of CC50 for human MT4 cells to EC50 for reverse transcriptase Y181C mutant in human MT4 cells infected HIV1 3B
[12] = Cytotoxicity against human MT4 cells assessed as cell viability after 5 days by MTT assay; assay type: cell-based
[13] = Selectivity index, ratio of CC50 for human MT4 cells to EC50 for HIV1 RES056 reverse transcriptase K103N/Y181C double mutant infected in human MT4 cells
[14] = Tmax in Sprague-Dawley rat at 24 mg/kg, po by LC-MS analysis; assay type: ADME, organism-based; conditions: in vivo
Rattus norvegicus [15] = assay: AUC(0 to infinity) in Sprague-Dawley rat at 24 mg/kg, po by LC-MS analysis; assay type: ADME, organism-based; set-up: dose 24 mg/kg, route oral, time infinity; conditions: in vivo
[16] = MRT(0 to infinity) in Sprague-Dawley rat at 2 mg/kg, iv by LC-MS analysis; assay type: ADME, organism-based; conditions: in vivo
[17] = MRT(0 to t) in Sprague-Dawley rat at 24 mg/kg, po by LC-MS analysis; assay type: ADME, organism-based; conditions: in vivo
[18] = MRT(0 to t) in Sprague-Dawley rat at 2 mg/kg, iv by LC-MS analysis; assay type: ADME, organism-based; conditions: in vivo
Rattus norvegicus [19] = assay: VRT(0 to t) in Sprague-Dawley rat at 24 mg/kg, po by LC-MS analysis; assay type: ADME, organism-based; conditions: in vivo
[20] = Apparent half life in Sprague-Dawley rat at 24 mg/kg, po by LC-MS analysis; assay type: ADME, organism-based; conditions: in vivo, read-out: t1/2(app) (converted)
Rattus norvegicus [21] = assay: VRT(0 to infinity) in Sprague-Dawley rat at 24 mg/kg, po by LC-MS analysis; assay type: ADME, organism-based; conditions: in vivo
[22] = Cmax in Sprague-Dawley rat at 2 mg/kg, iv by LC-MS analysis; assay type: ADME, organism-based; set-up: dose 2 mg/kg, route intravenous; conditions: in vivo
[23] = Apparent half life in Sprague-Dawley rat at 2 mg/kg, iv by LC-MS analysis; assay type: ADME, organism-based; conditions: in vivo, read-out: t1/2(app) (converted)
[24] = AUC(0 to t) in Sprague-Dawley rat at 24 mg/kg, po by LC-MS analysis; assay type: ADME, organism-based; conditions: in vivo
Mus musculus [25] = assay: Toxicity in Kunming mouse assessed as mortality at 2000 mg/kg, ig administered via gavage measure after 2 weeks; assay type: organism-based; conditions: in vivo, po, 336 h
Rattus norvegicus [26] = assay: Apparent clearance during terminal phase in Sprague-Dawley rat at 2 mg/kg, iv by LC-MS analysis; assay type: ADME, organism-based; conditions: in vivo
Mus musculus [27] = assay: Toxicity in Kunming mouse assessed as increase in body weight at 2000 mg/kg, ig administered via gavage measure after 2 weeks; assay type: organism-based; conditions: in vivo, po, 336 h
Rattus norvegicus [28] = assay: VRT(0 to infinity) in Sprague-Dawley rat at 2 mg/kg, iv by LC-MS analysis; assay type: ADME, organism-based; conditions: in vivo
[29] = MRT(0 to infinity) in Sprague-Dawley rat at 24 mg/kg, po by LC-MS analysis; assay type: ADME, organism-based; conditions: in vivo
[30] = Cmax in Sprague-Dawley rat at 24 mg/kg, po by LC-MS analysis; assay type: ADME, organism-based; set-up: dose 24 mg/kg, route oral; conditions: in vivo
[31] = Inhibition of recombinant wild type HIV1 3B reverse transcriptase infected in human MT4 cells assessed as decrease in biotin-dUTP incorporation after 1 hr; assay type: cell-based; conditions: Human immunodeficiency virus 1, 3B, MT4, 1 h
Procedure, shortened: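 Recombinant HIV-1 RT assayed with a kit ELISA. Enzyme, reconstituted template and nucleotides (DIG-dUTP, biotin-dUTP, dTTP) were incubated in incubation buffer with or without inhibitor for 1 h at 37 °C. Product was captured on streptavidin plates for 1 h at 37 °C, then anti-DIG-POD was added for 1 h at 37 °C, followed by ABTS. Read at OD405.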

[32] = AUC(0 to t) in Sprague-Dawley rat at 2 mg/kg, iv by LC-MS analysis; assay type: ADME, organism-based; conditions: in vivo
Rattus norvegicus [33] = assay: VRT(0 to t) in Sprague-Dawley rat at 2 mg/kg, iv by LC-MS analysis; assay type: ADME, organism-based; conditions: in vivo
[34] = AUC(0 to infinity) in Sprague-Dawley rat at 2 mg/kg, iv by LC-MS analysis; assay type: ADME, organism-based; set-up: dose 2 mg/kg, time infinity, route intravenous; conditions: in vivo
[35] = Fold resistance, ratio of EC50 for reverse transcriptase E138K mutant in human MT4 cells infected HIV1 3B to EC50 for wild type HIV1 3B harboring reverse transcriptase infected in human MT4 cells; assay type: functional
Procedure, shortened: (§1)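 MT-4 cells at 6 × 10^5 cells/mL were infected with WT HIV-1 IIIB or RT-mutant strains at 100−300 CCID50, with 5-fold serial compound dilutions in triplicate wells. After 5 days, viability was read by MTT reduction at 540 and 690 nm, using the median OD of three wells. […] Fold resistance is mutant EC50 divided by WT EC50.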

[36] = Fold resistance, ratio of EC50 for reverse transcriptase K103N mutant in human MT4 cells infected HIV1 3B to EC50 for wild type HIV1 3B harboring reverse transcriptase infected in human MT4 cells; assay type: functional; procedure, shortened: as §1
[37] = Fold resistance, ratio of EC50 for reverse transcriptase L100I mutant in human MT4 cells infected HIV1 3B to EC50 for wild type HIV1 3B harboring reverse transcriptase infected in human MT4 cells; assay type: functional; procedure, shortened: as §1
[38] = Fold resistance, ratio of EC50 for reverse transcriptase Y188L mutant in human MT4 cells infected HIV1 3B to EC50 for wild type HIV1 3B harboring reverse transcriptase infected in human MT4 cells; assay type: functional; procedure, shortened: as §1
[39] = Fold resistance, ratio of EC50 for reverse transcriptase K103N/Y181C double mutant in human MT4 cells infected HIV1 RES056 to EC50 for wild type HIV1 3B harboring reverse transcriptase infected in human MT4 cells; assay type: functional; procedure, shortened: as §1
[40] = Fold resistance, ratio of EC50 for reverse transcriptase Y181C mutant in human MT4 cells infected HIV1 3B to EC50 for wild type HIV1 3B harboring reverse transcriptase infected in human MT4 cells; assay type: functional; procedure, shortened: as §1
[41] = Fold resistance, ratio of EC50 for reverse transcriptase F227L/V106A double mutant in human MT4 cells infected HIV1 3B to EC50 for wild type HIV1 3B harboring reverse transcriptase infected in human MT4 cells; assay type: functional; procedure, shortened: as §1

Cc1cc(C#N)cc(C)c1Oc1nc(NC2CCN(Cc3ccc(S(C)(=O)=O)cc3)CC2)nc2sccc12
selectivity ratio ([1]; MT4 cells): 152
selectivity ratio ([2]; MT4 cells): 164
selectivity ratio ([3]; MT4 cells): 725
selectivity ratio ([4]; MT4 cells): 335
Ratio EC50 [5]: 50
selectivity ratio ([6]; MT4 cells): 124
EC50 [7]: > 1190 nM
selectivity ratio ([8]; MT4 cells): 137
Ratio EC50 [9]: 3370
EC50 [10]: 3.56 nM
selectivity ratio ([11]; MT4 cells): 200
CC50 at 120 h [12]: 1190 nM
selectivity ratio ([13]; MT4 cells): 28

Cc1cc(/C=C/C#N)cc(C)c1Oc1nc(NC2CCN(Cc3ccc(S(N)(=O)=O)cc3)CC2)nc2ccsc12
Tmax [14]: 1.7 h
AUC (Rattus norvegicus [15]): 2692.2 ng·h/mL
MRT inf [16]: 1.69 h
MRT last [17]: 3.71 h
MRT last [18]: 1.57 h
VRT(t) (Rattus norvegicus [19]): 8.11 hr2
half-life [20]: 3.93 h
VRT (Rattus norvegicus [21]): 35.67 hr2
Cmax [22]: 2220 ng/mL
half-life [23]: 1.34 h
AUC(0-t) [24]: 2320 ng·h/mL
Activity (Mus musculus [25]): Non-Toxic
CLz/F (Rattus norvegicus [26]): 0.242 mL/min/kg
Activity (Mus musculus [27]): Non-Toxic
VRT (Rattus norvegicus [28]): 3.72 hr2
MRT inf [29]: 5.54 h
Cmax [30]: 553 ng/mL
IC50 [31]: 160 nM
AUC(0-t) [32]: 1370 ng·h/mL
VRT(t) (Rattus norvegicus [33]): 2.78 hr2
EC50 [10]: 1.22 nM
AUC(0-inf) [34]: 1390 ng·h/mL

Cc1cc(C#N)cc(C)c1Oc1nc(Nc2ccc(C#N)cc2)nc(N)c1Br [ETRAVIRINE]
selectivity ratio [1]: > 853
selectivity ratio [2]: > 318
selectivity ratio [3]: > 1950
selectivity ratio [4]: > 1130
Ratio EC50 [35]: 0.6 - 7.2
Ratio EC50 [36]: 0.6 - 7.2
Ratio EC50 [37]: 1.3
selectivity ratio [6]: > 224
Ratio EC50 [38]: 0.6 - 7.2
Ratio EC50 [39]: 4.2
selectivity ratio [8]: 156
Ratio EC50 [40]: 0.6 - 7.2
IC50 [31]: 1000 nM
EC50 [10]: 4.07 nM
Ratio EC50 [41]: 0.6 - 7.2
selectivity ratio [11]: > 291
CC50 at 120 h [12]: > 4590 nM
selectivity ratio [13]: > 270

Cc1cc(C#N)cc(C)c1Oc1nc(NC2CCN(Cc3ccc(S(N)(=O)=O)cc3)CC2F)nc2ccsc12 (stereo unspecified)
selectivity ratio ([1]; MT4 cells): 576
selectivity ratio ([2]; MT4 cells): 296
selectivity ratio ([3]; MT4 cells): 653
selectivity ratio ([4]; MT4 cells): 906
Ratio EC50 [35]: 1.4 - 6.5
Ratio EC50 [36]: 1.4 - 6.5
Ratio EC50 [37]: 1.4 - 6.5
selectivity ratio ([6]; MT4 cells): 370
EC50 [7]: > 5150 nM
Ratio EC50 [38]: 1.4 - 6.5
Ratio EC50 [39]: 1.4 - 6.5
selectivity ratio ([8]; MT4 cells): 590
Ratio EC50 [40]: 1.4 - 6.5
EC50 [10]: 5.69 nM
Ratio EC50 [41]: 1.4 - 6.5
selectivity ratio ([11]; MT4 cells): 171
CC50 at 120 h [12]: 5150 nM
selectivity ratio ([13]; MT4 cells): 138
